# Test results as given in ChEMBL document CHEMBL2375276, “Antibacterial oxazolidinone analogues having a N-hydroxyacetyl-substituted seven-membered [1,2,5]triazepane or [1,2,5]oxadiazepane C-ring unit” (Eur J Med Chem, 2013).
# Columns and labels:
# Type in all cases: functional
# [1] = tested on: Haemophilus influenzae; experiment: Antibacterial activity against Haemophilus influenzae SR27914 clinical isolate assessed as growth inhibition by CLSI broth microdilution method
# Outline: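 MIC by CLSI broth microdilution using Haemophilus test medium.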
# [2] = tested on: Moraxella catarrhalis; experiment: Antibacterial activity against Moraxella catarrhalis SR26840 clinical isolate assessed as growth inhibition by CLSI broth microdilution method
# Outline: (§1)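 MIC by CLSI broth microdilution in cation-adjusted Mueller-Hinton broth; S. pneumoniae medium supplemented with 5% lysed horse blood.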
# [3] = tested on: Enterococcus faecium; experiment: Antibacterial activity against Enterococcus faecium SR7940 clinical isolate assessed as growth inhibition by CLSI broth microdilution method; outline: as §1
# [4] = tested on: Streptococcus pneumoniae; experiment: Antibacterial activity against Streptococcus pneumoniae SR26207 clinical isolate assessed as growth inhibition by CLSI broth microdilution method; outline: as §1
# [5] = tested on: Enterococcus faecalis; experiment: Antibacterial activity against Enterococcus faecalis SR1004 clinical isolate assessed as growth inhibition by CLSI broth microdilution method; outline: as §1
# [6] = tested on: Staphylococcus aureus; experiment: Antibacterial activity against Staphylococcus aureus Smith assessed as growth inhibition by CLSI broth microdilution method; outline: as §1
# [7] = tested on: Staphylococcus aureus; experiment: Antibacterial activity against linezolid-resistant Staphylococcus aureus NRS271 assessed as growth inhibition by CLSI broth microdilution method
# Outline: (§2)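 MIC by CLSI broth microdilution in cation-adjusted Mueller-Hinton broth. Lowest concentration inhibiting growth taken as MIC.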
# [8] = tested on: Staphylococcus aureus; experiment: Antibacterial activity against Staphylococcus aureus SR20549 clinical isolate assessed as growth inhibition by CLSI broth microdilution method; outline: as §1
# [9] = tested on: Staphylococcus aureus; experiment: Antibacterial activity against methicillin-resistant Staphylococcus aureus SR3637 infected in JCL/ICR mouse systemic infection model assessed as mortality administered as po measured over 7 days; conditions: 168 h
# Outline: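 Five-week-old male JCL/ICR mice (20–25 g), five per group. Infected intraperitoneally with 0.5 or 1.0 mL bacterial suspension (about 100× LD50). Oral dosing 1 h post-infection. Mortality followed 7 days; ED50 with 95% confidence limits by logit method.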
# [10] = tested on: Staphylococcus aureus; experiment: Antibacterial activity against methicillin-resistant Staphylococcus aureus SR3637 infected in JCL/ICR mouse systemic infection model assessed as mortality administered as iv measured over 7 days; conditions: 168 h
# Outline: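 Five-week-old male JCL/ICR mice (20–25 g), five per group. Infected intraperitoneally with 0.5 or 1.0 mL bacterial suspension (about 100× LD50). Intravenous dosing 1 h post-infection. Mortality followed 7 days; ED50 with 95% confidence limits by logit method.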
# [11] = tested on: Staphylococcus aureus; experiment: Antibacterial activity against methicillin-resistant Staphylococcus aureus SR3637 assessed as growth inhibition by CLSI broth microdilution method; outline: as §2
Structure (SMILES),MIC [1] [µg/mL],MIC [2] [µg/mL],MIC [3] [µg/mL],MIC [4] [µg/mL],MIC [5] [µg/mL],MIC [6] [µg/mL],MIC [7] [µg/mL],MIC [8] [µg/mL],ED50 [9] [mg/kg],ED50 [10] [mg/kg],MIC [11] [µg/mL]
O=C(CO)N1CCN(c2ccc(N3C[C@H](CNc4ccon4)OC3=O)cc2F)CCN1,32,16,2,0.5,2,2,64,1,,,
CC(=O)NC[C@H]1CN(c2cc(F)c(N3CCNOCC3)c(F)c2)C(=O)O1,16,4,1,0.25,2,1,16,1,,,
O=C1O[C@@H](CNc2ccon2)CN1c1cc(F)c(N2CCNOCC2)c(F)c1,16,4,1,0.125,0.5,1,16,0.5,,,
O=C1O[C@@H](Cn2ccnn2)CN1c1cc(F)c(N2CCNOCC2)c(F)c1,8,4,1,0.5,2,2,16,1,,,
O=C(CO)N1CCN(c2c(F)cc(N3C[C@H](CNc4ccon4)OC3=O)cc2F)CCN1,16,16,1,0.125,0.25,0.5,8,0.5,2.83,2.18,0.5
COC(=S)NC[C@H]1CN(c2cc(F)c(N3CCNOCC3)c(F)c2)C(=O)O1,8,1,0.25,0.125,0.5,0.5,4,0.25,,,
O=C(CO)N1CCN(c2ccc(N3C[C@H](Cn4ccnn4)OC3=O)cc2F)CCN1,16,8,4,1,4,4,64,2,,0.77,
O=C(CO)N1CCN(c2c(F)cc(N3C[C@H](Cn4ccnn4)OC3=O)cc2F)CCN1,8,4,1,0.5,1,2,16,1,,1.71,1
CC(=S)NC[C@H]1CN(c2cc(F)c(N3CCNOCC3)c(F)c2)C(=O)O1,2,1,0.125,0.063,0.25,0.25,4,0.25,,,
